Reference: ChEMBL document CHEMBL5653631, “A Potent and Selective ULK1 Inhibitor Suppresses Autophagy and Sensitizes Cancer Cells to Nutrient Stress” (iScience, 2018)
Blank lines part the entries; values can stand above or below the compound they belong to.

What was measured:
[1] = target: Dual specificity mitogen-activated protein kinase kinase 2 (Homo sapiens) (UniProt P36507); experiment: Inhibition of human recombinant MAP2K2 at 500 nM in presence of ATP by radiometric assay relative to control
[2] = target: Serine/threonine-protein kinase N2 (Homo sapiens) (UniProt Q16513); experiment: Inhibition of human recombinant PKN2 at 500 nM in presence of ATP by radiometric assay relative to control
[3] = target: T1, Activin receptor type-1B (Homo sapiens) (UniProt P36896); experiment: Inhibition of human recombinant ALK4 at 500 nM related to control ULK1
T1 sequence (whole entry): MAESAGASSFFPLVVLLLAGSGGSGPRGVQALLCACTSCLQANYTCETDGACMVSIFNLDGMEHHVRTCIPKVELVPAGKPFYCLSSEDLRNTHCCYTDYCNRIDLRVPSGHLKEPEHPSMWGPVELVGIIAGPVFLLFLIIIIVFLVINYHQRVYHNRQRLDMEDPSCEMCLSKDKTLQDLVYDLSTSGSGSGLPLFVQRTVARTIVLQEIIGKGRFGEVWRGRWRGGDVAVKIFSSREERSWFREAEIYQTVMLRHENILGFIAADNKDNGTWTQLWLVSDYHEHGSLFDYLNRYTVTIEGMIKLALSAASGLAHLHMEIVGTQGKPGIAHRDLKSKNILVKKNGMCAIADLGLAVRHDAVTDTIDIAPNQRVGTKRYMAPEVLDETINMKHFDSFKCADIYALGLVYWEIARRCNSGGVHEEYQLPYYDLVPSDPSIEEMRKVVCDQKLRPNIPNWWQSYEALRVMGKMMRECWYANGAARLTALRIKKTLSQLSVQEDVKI
Procedure, shortened: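 Panel of 327 recombinant human kinases, each assayed in vitro by radiometric activity assay in duplicate at a single inhibitor concentration per compound, chosen with reference to its ULK1 inhibition. Activity remaining was expressed as percent of vehicle control, and percent inhibition was calculated as 100 minus percent activity remaining.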

[4] = target: Homeodomain-interacting protein kinase 1 (Homo sapiens) (UniProt Q86Z02); experiment: Inhibition of human recombinant HIPK1 at 500 nM related to control ULK1
[5] = target: Tyrosine-protein kinase Fyn (Homo sapiens) (UniProt P06241); experiment: Inhibition of human recombinant FYN at 15 nM in presence of ATP by radiometric assay relative to control
[6] = target: Serine/threonine-protein kinase Nek6 (Homo sapiens) (UniProt Q9HC98); experiment: Inhibition of human recombinant NEK6 at 15 nM in presence of ATP by radiometric assay relative to control
[7] = target: DNA-PK/Ku70/Ku85 (Homo sapiens) (UniProt P78527+P12956+P13010); experiment: Inhibition of human recombinant DNAPK at 15 nM related to control ULK1; assay type: protein-complex assay
[8] = target: G protein-coupled receptor kinase 6 (Homo sapiens) (UniProt P43250); experiment: Inhibition of human recombinant GPRK6 at 15 nM related to control ULK1
[9] = target: Leucine-rich repeat serine/threonine-protein kinase 2 (Homo sapiens) (UniProt Q5S007); experiment: Inhibition of human recombinant LRRK2 at 15 nM related to control ULK1
[10] = target: cAMP-dependent protein kinase catalytic subunit alpha (Homo sapiens) (UniProt P17612); experiment: Inhibition of human recombinant PKACalpha at 15 nM related to control ULK1
[11] = target: Ribosomal protein S6 kinase alpha-3 (Homo sapiens) (UniProt P51812); experiment: Inhibition of human recombinant RSK2 at 15 nM related to control ULK1
[12] = target: Tyrosine-protein kinase Fer (Homo sapiens) (UniProt P16591); experiment: Inhibition of human recombinant FER at 40 nM in presence of ATP by radiometric assay relative to control
[13] = target: Interferon-induced, double-stranded RNA-activated protein kinase (Homo sapiens) (UniProt P19525); experiment: Inhibition of human recombinant PKR at 40 nM in presence of ATP by radiometric assay relative to control
[14] = target: T2, Serine/threonine-protein kinase tousled-like 1 (Homo sapiens) (UniProt Q9UKI8); experiment: Inhibition of human recombinant TLK1 at 40 nM in presence of ATP by radiometric assay relative to control
T2 sequence (whole entry): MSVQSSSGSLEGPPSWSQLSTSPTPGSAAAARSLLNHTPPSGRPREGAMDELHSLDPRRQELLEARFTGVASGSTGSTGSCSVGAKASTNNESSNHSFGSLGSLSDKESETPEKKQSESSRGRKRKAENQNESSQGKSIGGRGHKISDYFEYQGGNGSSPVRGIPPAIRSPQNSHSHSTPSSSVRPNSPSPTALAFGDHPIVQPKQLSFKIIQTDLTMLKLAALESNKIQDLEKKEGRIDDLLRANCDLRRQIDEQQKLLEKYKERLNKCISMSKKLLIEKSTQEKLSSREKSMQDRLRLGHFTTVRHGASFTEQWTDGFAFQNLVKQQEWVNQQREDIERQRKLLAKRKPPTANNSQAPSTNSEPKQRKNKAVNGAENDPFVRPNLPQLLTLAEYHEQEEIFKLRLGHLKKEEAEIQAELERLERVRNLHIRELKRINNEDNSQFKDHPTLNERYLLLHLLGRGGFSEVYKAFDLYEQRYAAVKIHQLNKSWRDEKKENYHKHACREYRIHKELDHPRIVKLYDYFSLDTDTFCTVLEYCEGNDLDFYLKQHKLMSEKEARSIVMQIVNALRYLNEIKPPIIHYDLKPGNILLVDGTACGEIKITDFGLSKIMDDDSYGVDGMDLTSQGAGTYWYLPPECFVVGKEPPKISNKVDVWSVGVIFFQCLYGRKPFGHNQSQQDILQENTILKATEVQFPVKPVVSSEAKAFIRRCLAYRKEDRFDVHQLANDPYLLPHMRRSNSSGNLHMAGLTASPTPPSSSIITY

[15] = target: Protein-tyrosine kinase 6 (Homo sapiens) (UniProt Q13882); experiment: Inhibition of human recombinant BRK at 40 nM related to control ULK1
[16] = target: Tyrosine-protein kinase JAK1 (Homo sapiens) (UniProt P23458); experiment: Inhibition of human recombinant JAK1 at 40 nM related to control ULK1
[17] = target: PAS domain-containing serine/threonine-protein kinase (Homo sapiens) (UniProt Q96RG2); experiment: Inhibition of human recombinant PASK at 40 nM related to control ULK1
[18] = target: Angiopoietin-1 receptor (Homo sapiens) (UniProt Q02763); experiment: Inhibition of human recombinant Tie2 at 40 nM related to control ULK1
Chain of Angiopoietin-1 receptor (Homo sapiens) (Q02763 whole entry): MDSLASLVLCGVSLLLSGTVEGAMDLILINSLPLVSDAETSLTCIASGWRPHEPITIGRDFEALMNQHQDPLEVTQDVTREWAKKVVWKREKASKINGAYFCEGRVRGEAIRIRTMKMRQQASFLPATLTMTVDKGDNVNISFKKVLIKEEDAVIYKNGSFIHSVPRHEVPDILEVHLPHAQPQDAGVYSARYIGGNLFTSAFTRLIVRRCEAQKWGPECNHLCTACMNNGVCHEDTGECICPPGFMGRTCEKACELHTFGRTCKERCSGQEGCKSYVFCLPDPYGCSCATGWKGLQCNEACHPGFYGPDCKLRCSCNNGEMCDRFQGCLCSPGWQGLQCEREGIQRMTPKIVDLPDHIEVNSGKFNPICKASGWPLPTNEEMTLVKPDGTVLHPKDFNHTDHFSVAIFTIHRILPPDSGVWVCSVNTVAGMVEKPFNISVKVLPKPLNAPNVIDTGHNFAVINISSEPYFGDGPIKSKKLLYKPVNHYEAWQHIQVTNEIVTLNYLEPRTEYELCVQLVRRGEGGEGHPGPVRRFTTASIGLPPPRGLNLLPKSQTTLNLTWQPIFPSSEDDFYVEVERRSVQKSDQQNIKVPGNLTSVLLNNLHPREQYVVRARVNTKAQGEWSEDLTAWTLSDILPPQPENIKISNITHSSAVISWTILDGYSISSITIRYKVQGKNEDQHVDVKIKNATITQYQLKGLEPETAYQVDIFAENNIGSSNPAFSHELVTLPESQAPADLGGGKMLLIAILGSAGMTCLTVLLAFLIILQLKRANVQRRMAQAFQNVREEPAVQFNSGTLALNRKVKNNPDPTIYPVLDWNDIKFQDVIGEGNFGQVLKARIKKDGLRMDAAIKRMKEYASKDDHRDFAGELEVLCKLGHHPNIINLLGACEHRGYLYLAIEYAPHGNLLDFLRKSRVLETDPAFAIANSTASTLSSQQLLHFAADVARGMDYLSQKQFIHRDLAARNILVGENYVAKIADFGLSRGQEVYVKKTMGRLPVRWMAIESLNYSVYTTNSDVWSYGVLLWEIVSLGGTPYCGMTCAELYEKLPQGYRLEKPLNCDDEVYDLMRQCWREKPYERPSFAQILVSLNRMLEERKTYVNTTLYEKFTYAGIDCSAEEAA

Chain of Tyrosine-protein kinase Fer (Homo sapiens) (P16591 whole entry, looked up): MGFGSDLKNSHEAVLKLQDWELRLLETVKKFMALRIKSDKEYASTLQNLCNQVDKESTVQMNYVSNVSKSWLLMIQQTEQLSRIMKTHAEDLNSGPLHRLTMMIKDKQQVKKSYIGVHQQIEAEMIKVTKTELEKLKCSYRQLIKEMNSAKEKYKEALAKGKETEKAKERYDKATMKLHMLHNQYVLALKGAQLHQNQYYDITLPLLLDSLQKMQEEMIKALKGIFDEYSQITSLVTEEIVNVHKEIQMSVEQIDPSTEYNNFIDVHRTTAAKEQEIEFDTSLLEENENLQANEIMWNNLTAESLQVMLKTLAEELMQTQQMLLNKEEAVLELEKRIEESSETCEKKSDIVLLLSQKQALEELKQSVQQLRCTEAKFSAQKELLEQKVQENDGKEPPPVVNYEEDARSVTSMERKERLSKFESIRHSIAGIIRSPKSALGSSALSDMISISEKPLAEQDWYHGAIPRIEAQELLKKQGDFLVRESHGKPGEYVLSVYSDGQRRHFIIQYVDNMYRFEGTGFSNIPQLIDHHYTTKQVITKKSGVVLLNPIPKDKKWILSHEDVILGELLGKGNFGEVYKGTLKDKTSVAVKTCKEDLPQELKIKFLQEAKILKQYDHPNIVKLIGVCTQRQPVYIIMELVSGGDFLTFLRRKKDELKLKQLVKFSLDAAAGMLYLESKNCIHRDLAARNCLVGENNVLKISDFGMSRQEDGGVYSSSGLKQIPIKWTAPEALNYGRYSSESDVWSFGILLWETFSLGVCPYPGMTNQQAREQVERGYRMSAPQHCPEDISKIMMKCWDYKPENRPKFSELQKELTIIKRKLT
Chain of G protein-coupled receptor kinase 6 (Homo sapiens) (P43250 whole entry, looked up): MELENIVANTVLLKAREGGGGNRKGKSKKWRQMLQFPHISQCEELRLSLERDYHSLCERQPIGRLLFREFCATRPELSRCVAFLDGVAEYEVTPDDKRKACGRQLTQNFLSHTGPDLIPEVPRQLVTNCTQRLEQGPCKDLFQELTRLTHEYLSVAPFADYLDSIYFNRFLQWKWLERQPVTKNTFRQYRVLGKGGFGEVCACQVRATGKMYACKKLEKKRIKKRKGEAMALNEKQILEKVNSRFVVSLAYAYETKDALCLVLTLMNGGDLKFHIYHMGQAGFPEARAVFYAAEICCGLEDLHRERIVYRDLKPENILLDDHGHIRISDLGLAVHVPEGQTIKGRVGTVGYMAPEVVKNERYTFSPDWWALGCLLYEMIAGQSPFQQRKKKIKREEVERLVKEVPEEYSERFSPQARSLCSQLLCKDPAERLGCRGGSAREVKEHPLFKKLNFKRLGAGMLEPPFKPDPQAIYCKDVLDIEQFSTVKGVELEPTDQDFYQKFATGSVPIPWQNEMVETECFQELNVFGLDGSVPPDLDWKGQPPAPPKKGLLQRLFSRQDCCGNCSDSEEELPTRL
Chain of Interferon-induced, double-stranded RNA-activated protein kinase (Homo sapiens) (P19525 whole entry): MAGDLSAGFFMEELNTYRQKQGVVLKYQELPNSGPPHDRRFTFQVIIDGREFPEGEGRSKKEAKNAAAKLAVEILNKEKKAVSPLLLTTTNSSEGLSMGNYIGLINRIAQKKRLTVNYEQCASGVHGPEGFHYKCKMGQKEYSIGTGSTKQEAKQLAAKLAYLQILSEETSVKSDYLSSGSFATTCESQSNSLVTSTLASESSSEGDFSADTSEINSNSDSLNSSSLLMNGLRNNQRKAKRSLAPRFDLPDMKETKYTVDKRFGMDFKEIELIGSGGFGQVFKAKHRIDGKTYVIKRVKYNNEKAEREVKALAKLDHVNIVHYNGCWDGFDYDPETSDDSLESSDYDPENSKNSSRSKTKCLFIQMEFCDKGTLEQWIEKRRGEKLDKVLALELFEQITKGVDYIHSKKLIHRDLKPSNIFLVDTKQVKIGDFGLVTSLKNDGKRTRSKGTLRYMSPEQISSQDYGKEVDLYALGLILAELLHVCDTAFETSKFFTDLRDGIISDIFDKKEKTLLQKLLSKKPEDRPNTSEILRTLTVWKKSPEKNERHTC
Chain of Homeodomain-interacting protein kinase 1 (Homo sapiens) (Q86Z02 whole entry, looked up): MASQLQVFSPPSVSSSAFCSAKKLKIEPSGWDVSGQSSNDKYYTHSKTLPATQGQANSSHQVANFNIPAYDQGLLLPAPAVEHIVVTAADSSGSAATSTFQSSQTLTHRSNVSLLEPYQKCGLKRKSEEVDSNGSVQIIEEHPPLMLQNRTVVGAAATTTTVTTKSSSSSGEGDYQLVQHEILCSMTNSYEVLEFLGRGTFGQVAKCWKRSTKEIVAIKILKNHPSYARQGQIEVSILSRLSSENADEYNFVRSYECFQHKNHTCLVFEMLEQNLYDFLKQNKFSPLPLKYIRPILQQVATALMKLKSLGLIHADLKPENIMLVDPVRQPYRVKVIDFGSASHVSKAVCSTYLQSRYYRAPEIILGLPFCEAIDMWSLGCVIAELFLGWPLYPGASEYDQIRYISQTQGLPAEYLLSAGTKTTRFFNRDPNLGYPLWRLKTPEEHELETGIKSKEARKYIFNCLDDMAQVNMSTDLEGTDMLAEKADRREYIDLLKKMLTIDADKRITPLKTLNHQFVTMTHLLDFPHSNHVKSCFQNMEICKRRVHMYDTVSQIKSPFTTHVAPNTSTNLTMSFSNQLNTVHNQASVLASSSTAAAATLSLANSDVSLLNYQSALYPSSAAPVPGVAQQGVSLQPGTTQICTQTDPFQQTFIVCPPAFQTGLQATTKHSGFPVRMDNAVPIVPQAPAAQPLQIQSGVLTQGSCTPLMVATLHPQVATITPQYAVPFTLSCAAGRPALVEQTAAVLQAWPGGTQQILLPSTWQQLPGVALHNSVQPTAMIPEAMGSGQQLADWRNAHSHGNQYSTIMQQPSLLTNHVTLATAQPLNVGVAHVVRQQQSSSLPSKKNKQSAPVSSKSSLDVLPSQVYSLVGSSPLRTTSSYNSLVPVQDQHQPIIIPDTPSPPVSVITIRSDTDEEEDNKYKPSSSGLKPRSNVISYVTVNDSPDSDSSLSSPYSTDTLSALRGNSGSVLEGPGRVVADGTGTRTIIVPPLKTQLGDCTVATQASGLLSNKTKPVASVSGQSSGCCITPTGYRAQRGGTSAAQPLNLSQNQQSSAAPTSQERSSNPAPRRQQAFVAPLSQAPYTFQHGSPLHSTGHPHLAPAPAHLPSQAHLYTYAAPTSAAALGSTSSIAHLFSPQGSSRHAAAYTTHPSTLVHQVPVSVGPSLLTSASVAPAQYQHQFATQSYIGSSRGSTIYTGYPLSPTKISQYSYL
Chain of Ribosomal protein S6 kinase alpha-3 (Homo sapiens) (P51812 whole entry): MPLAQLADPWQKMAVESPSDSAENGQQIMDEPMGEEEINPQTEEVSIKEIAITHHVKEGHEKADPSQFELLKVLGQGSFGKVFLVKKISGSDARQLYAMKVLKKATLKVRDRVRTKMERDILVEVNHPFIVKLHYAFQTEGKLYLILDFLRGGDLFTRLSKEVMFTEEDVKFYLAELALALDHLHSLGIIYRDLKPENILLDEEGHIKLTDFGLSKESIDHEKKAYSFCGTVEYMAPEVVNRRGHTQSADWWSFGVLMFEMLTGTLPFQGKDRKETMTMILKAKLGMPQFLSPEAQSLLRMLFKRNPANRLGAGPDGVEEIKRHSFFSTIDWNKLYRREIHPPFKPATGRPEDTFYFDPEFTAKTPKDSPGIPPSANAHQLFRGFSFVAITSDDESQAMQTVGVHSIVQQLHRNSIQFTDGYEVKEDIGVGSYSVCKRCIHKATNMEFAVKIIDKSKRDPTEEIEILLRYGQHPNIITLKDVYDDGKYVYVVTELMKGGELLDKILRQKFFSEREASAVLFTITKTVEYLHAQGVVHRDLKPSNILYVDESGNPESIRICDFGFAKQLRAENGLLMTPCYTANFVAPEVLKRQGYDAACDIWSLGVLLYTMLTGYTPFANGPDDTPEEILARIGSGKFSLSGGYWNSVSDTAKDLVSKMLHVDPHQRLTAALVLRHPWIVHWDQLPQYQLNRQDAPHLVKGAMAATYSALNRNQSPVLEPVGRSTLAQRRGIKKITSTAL

- inhibition [1]: 0%
- inhibition [2]: 0%
- fold change (FC) [3]: 0.2
- fold change (FC) [4]: 0.04
SMILES: CNC(=O)c1ccccc1Oc1nc(Nc2cc(OC)c(OC)c(OC)c2)ncc1Br

- inhibition [5]: 16%
- inhibition [6]: 1%
- fold change (FC) [7]: 0
- fold change (FC) [8]: 0
- fold change (FC) [9]: 0.03
- fold change (FC) [10]: 0
- fold change (FC) [11]: 0
SMILES: CC(C)[C@H](NC(=O)c1cc(-c2cnn3cc(-c4ccc(OCCN5CCCCC5)cc4)cnc23)cs1)C(F)(F)F

- inhibition [12]: 0%
- inhibition [13]: 0%
- inhibition [14]: 0%
- fold change (FC) [15]: 0
- fold change (FC) [16]: 0
- fold change (FC) [17]: 0.16
- fold change (FC) [18]: 0
SMILES: O=C(N[C@@H](C1CC1)C(F)(F)F)c1cc(-c2cnn3cc(-c4ccc(F)cc4)cnc23)cs1
